# High-throughput results from PubChem BioAssay.
# Shown are actives, neighbours in structure and some others; about 9.4% of the full set was active somewhere.
# L major viab – inhibitors of Leishmania major promastigote growth; Leishmania major promastigotes, resazurin fluorescence viability; inhibition, % at 10 µM; 9% of 200,000 active; AID 1063; in the data active = inhibition above about 50%;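 note: promastigotes grown with compound for 44 hours at 28 °C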
# Beta apoptosis – blocks beta cell apoptosis | INS-1E cytokine-induced death, ATP luminescence, 48 h; percent of positive-control rescue, neutral wells zero | AID 435005 | protection from apoptosis, % (no concentration beside the values) | 0.8% of 300,000 active;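 active = Every replicate reaches about 75%, or at least half do and their mean reaches it too, limit read from the data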;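 note: 0% = cytokine-treated negative control wells and 100% = positive control rescue; higher means more ATP so stronger rescue from cytokine killing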
# T cruzi inh – blocks replication of Trypanosoma cruzi; T. cruzi beta-gal in NIH3T3, luminescence, 90 h; inhibition, % (no concentration beside the values); 1.4% of 300,000 active;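 active = mean inhibition across valid replicates above about 55%, limit read from the data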;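 note: signal also drops with host cell toxicity which is not excluded here; 0% = plate median of DMSO wells and 100% = zero luminescence signal; higher percent means less beta-gal luminescence so fewer parasites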
#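 assay system = mouse NIH/3T3 fibroblasts infected with β-gal-expressing T. cruzi Tulahuen C4 | input = 5,000 NIH/3T3 host cells per well | buffer or medium = DMEM plus 2% FBS | timing = 3 h host attachment, then at least 90 h co-culture | measured by = GalScreen luminescence, 60 min | evaluation = luminescence reflecting intracellular parasite burden, expressed as percent inhibition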
# SKKanGAS inh – inhibitors of SKKanGAS S. pyogenes growth in kanamycin (SK-promoter or general growth effect); 1.3% of 300,000 active; AID 1662; inhibition, % at 7.5 µM; BacTiter-Glo, 6 h;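 active = mean replicate score, as percent of positive control median, at least 50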;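 note: strain carries kanamycin resistance gene driven by streptokinase promoter and grows in 40 µg/ml kanamycin; loss of luminescence reflects streptokinase promoter inhibition or plain growth inhibition; 0% = median of DMSO wells and 100% = positive control at its reference dose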
# Mdm2-MdmX inh – human Mdm2/MdmX binding inhibition; O15151+Q00987; SaOS-2 split-luciferase Mdm2/MdmX complementation, luminescence; inhibition, % at 8 µM; 3% of 330,000 active;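 active = inhibition of at least 50% at 8 µM in the primary screen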
# Target sequence (O15151 whole entry, looked up): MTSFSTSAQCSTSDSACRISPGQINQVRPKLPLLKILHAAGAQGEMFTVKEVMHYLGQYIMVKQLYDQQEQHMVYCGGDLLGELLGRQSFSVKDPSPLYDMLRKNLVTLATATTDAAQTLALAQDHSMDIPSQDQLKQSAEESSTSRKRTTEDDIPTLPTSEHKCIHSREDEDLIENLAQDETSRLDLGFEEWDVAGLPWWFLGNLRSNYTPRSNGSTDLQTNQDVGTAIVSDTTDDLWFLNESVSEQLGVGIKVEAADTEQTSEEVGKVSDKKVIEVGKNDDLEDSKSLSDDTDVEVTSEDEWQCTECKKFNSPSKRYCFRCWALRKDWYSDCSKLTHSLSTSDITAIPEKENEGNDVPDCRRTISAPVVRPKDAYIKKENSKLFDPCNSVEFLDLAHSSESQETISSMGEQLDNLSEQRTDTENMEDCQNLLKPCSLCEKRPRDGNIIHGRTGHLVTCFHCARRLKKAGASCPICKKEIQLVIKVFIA
# Target sequence (Q00987 whole entry, looked up): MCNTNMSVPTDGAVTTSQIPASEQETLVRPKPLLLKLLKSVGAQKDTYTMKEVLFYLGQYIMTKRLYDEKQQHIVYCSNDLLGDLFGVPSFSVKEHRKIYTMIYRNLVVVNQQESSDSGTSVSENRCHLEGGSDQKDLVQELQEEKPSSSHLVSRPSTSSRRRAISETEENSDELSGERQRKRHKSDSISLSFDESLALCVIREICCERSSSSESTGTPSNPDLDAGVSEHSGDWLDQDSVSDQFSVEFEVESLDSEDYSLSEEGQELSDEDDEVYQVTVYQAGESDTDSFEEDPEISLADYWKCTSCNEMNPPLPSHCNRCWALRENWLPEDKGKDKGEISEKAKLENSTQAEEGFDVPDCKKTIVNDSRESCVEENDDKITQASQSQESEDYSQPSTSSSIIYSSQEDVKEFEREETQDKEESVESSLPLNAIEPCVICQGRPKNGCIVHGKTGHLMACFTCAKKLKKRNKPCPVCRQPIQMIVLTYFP
# CSC inhib – cancer stem cell inhibition; 1.1% of 300,000 active; AID 2717; inhibition, % at 7.5 µM; cancer stem cell-like cells viability, luminescence; in the data active = inhibition above about 75%; tested in HMLE shEcad cells
# Mdm2-MdmX conf – human Mdm2/MdmX binding inhibition, confirmed. AID 489028. 55% of 10,000 active. inhibition, % at 8 µM. luminescent assay. shares compounds with Mdm2-MdmX inh; in the data active = inhibition above about 40%
# Full FLuc ctr – inhibits full-length luciferase, flagging false Mdm2/MdmX hits; SaOS-2 full-length luciferase counterscreen, luminescence; AID 504607; inhibition, % at 8 µM; 77% of 6,200 active; shares compounds with Mdm2-MdmX inh;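 active = mean inhibition at 8 µM reaching about 37%, which flags the compound as non-specific, limit read from the data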;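 note: p53-null SaOS-2 cells with luciferase driven by a doxycycline-inducible promoter; compound on cells about two nights before reading with doxycycline added after day one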
# * marks the source's active call; other numbers are inactive results; / = no result shown.
SMILES,L major viab,Beta apoptosis,T cruzi inh,SKKanGAS inh,Mdm2-MdmX inh,CSC inhib,Mdm2-MdmX conf,Full FLuc ctr
CCOC(=O)/C(=C\c1ccccc1)C(=O)c1cc(C(C)=O)c(Nc2ccccc2)s1,100*,98*,55*,-17,97*,76*,93*,45*
CCCC(=O)NC(c1ccc(N(C)C)cc1)c1ccc2cccnc2c1O (centres undefined),/,96*,59*,39,80*,152*,80*,30
CC1=C(O)C(=O)OC1c1c(Cl)cccc1Cl (centres undefined),/,0,11,4,-4,-7,/,/
O=[N+]([O-])c1ccc2nc(-c3ccccc3)[nH]c2c1,24,11,-6,-3,-196,9,/,/
O=C(CSc1nnc(-c2cccc(Br)c2)o1)N1CCNC1=O,/,-8,/,/,-70,5,/,/
COc1ccccc1N1CCN(c2ccnc3cc(Cl)ccc23)CC1,/,38,-41,0,56*,-14,64*,55*
O=C1C=C(c2ccccc2)C[C@H](c2cccs2)[C@H]1n1nnc([N+](=O)[O-])n1,16,52,49,17,71*,/,57*,60*
COc1ccc(NC(=O)c2ccco2)cc1NC(=O)c1cccs1,16,7,5,1,18,-3,/,/
O=C(CN1CCN(CCOCCO)CC1)N1c2ccccc2Sc2ccc(Cl)cc21,19,-4,-6,-3,7,19,/,/
COc1ccc(OCc2n(CC(=O)OC3CC(C)CCC3C(C)C)c3ccccc3[n+]2C)cc1 (centres undefined),/,100*,50,12,94*,58,97*,59*
Cc1c(-c2ccccc2)nc(N)c(C#N)c1-c1cccnc1,/,0,-5,-6,26,-5,/,/
N/C(=N\OC(=O)Nc1ccccc1)c1ncc(C(F)(F)F)cc1Cl,1,0,6,7,51*,4,4,/
COc1ccc(CCN(C)C(=O)c2c(C)noc2C)cc1OC,/,1,/,/,25,/,/,/
COc1cccc(CNc2ncn[nH]2)c1OCc1ccc(F)cc1,3,0,4,-3,0,0,/,/
CCN1C(=O)c2cccc3c(NC(=O)C4CCCCC4)ccc1c23,7,-9,0,2,55*,6,24,/
Cc1ccccc1C([O-])=Nc1ccc[n+](-c2nc3ccccc3nc2NS(=O)(=O)c2ccccc2)c1,/,-2,2,17,6,-15,/,/
Cc1nn(-c2ccccc2)c2nc(-c3cccs3)cc(C(=O)NN)c12,-5,8,-6,8,23,24,/,/
COc1cccc(N(C(=O)c2sc(C)nc2C)C(C(=O)NCC2CCCO2)c2ccccc2)c1 (centres undefined),/,-2,-12,3,29,-7,/,/
Cc1cccc(Nc2ccc([N+](=O)[O-])cn2)c1,/,2,4,-5,-8,-4,/,/
Cc1ccc2[nH]c(=O)c(CN(Cc3cccs3)Cc3nnnn3Cc3ccccc3)cc2c1,11,-8,32,14,50,5,21,/
Cc1n[nH]c(=S)n1/N=C/c1ccc(-c2ccc(Cl)cc2)o1,/,1,-13,-12,94*,12,-3,/
COc1ccccc1OCC(O)Cn1c(=N)n(CCN2CCCCC2)c2ccccc21 (centres undefined),65*,-7,15,11,56*,-5,46*,74*
Cc1ccc(C)c(NC(=S)N2CCN(c3cccc(C(F)(F)F)c3)CC2)c1,-1,-7,8,-4,16,1,/,/
Cc1cc(/C=C2/C(=O)NN(c3ccccc3)C2=O)c(C)n1-c1ccc(O)cc1,23,-1,-7,33,52*,-9,75*,116*
CCCCNS(=O)(=O)c1ccc2nc(SCC(N)=O)[nH]c2c1,/,-2,-6,-5,-30,6,/,/
SMILES,L major viab,Beta apoptosis,T cruzi inh,SKKanGAS inh,Mdm2-MdmX inh,CSC inhib,Mdm2-MdmX conf,Full FLuc ctr
CCN(c1cccc(C)c1)S(=O)(=O)c1ccc2c(c1)CCCN2C(C)=O,/,-6,9,0,21,-3,/,/
CC(C)(C)OC(=O)CC[C@@H](C(=O)N1CCN(C(=O)OC(C)(C)C)CC1)n1cc(C(Cc2ccc(O)cc2)NC(=O)OC(C)(C)C)nn1 (some centres undefined),-5,6,41,3,23,-5,/,/
Cc1cccc(NC(=O)CC2C(=O)NCCN2C(=O)Nc2ccc(Cl)cc2)c1 (centres undefined),/,-14,10,4,35,-4,/,/
Cc1onc(-c2ccccc2)c1C(=O)Nc1ccc(S(=O)(=O)Nc2nccs2)cc1,/,2,4,2,-1,2,/,/
CC(=O)c1ccc(Nc2cc(C)nc3ccccc23)cc1,41,/,26,-4,59*,26,50*,61*
COc1cc2ccccc2cc1C(=O)Nc1ccc(CN2CCOCC2)cc1,/,0,0,0,-1,/,/,/
O=c1cc(Nc2ccc3c(c2)OCCO3)[nH]c(=O)n1-c1ccc(Br)cc1,-8,/,-6,10,55*,/,6,/
O=C(NNc1nc2ccc(Cl)cc2s1)c1cc(-c2cccs2)nc2ccccc12,-9,6,-30,88*,53*,109*,62*,61*
COc1ccccc1N1CCN(C(=O)c2ccc(-c3ccc(Cl)cc3)o2)CC1,/,17,/,/,56*,54,56*,59*
COc1ccccc1NC(=O)c1nc(S(=O)(=O)Cc2ccccc2)ncc1Cl,/,77*,38,13,97*,-6,70*,51*
O=[N+]([O-])c1ccc(-c2ccc(/C=N/Nc3nc(N4CCCC4)nc(N4CCCC4)n3)o2)cc1,4,5,42,7,93*,-14,67*,49*
O=C(Nc1ccn(Cc2ccc(Cl)cc2)n1)c1ccc2c(c1)OCO2,-6,-8,4,-12,-1,13,/,/
CCn1c(CNc2ccc(C)cc2)nnc1SCC(=O)NCc1ccccc1,5,4,-8,/,-6,7,/,/
Cc1nn(CC(=O)Nc2cccc(Cl)c2)c(=O)c2cc(-c3ccccc3)nn12,/,-4,33,-9,56*,-21,12,/
CCC(=O)Nc1ccc(NC(=S)NC(=O)/C=C/c2ccco2)cc1,/,-13,-2,2,24,-6,/,/
O=C(CSc1n[nH]c(-c2ccncc2)n1)Nc1ccccc1Cl,/,6,2,8,19,14,/,/
CC(=O)c1c(C)[nH]c(C(=O)OCC(=O)c2c(N)n(C)c(=O)n(C)c2=O)c1C,-8,-12,-10,-2,56*,-1,2,/
CCC(C)Nc1nc(N)c([N+](=O)[O-])c(Nc2cc(OC)ccc2OC)n1 (centres undefined),/,1,28,69*,69*,63,19,/
